In ChEMBL document CHEMBL1153729, “Structurally diverse limonoids from the fruits of Swietenia mahagoni” (2009) one finds Activity and MIC data, which are given here for 14 molecules.

The test system of one assay is Pseudomonas aeruginosa. In words: Antibacterial activity against Pseudomonas aeruginosa ATCC 14502 after 18 hrs. The assay is classed as functional, organism-based. In a few lines: (§1)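 Bacterial cells suspended in Mueller-Hinton broth at a final density of […]. Incubated aerobically with compounds in DMSO at 37 °C for 18 h, alongside DMSO-only blank cultures and an ofloxacin positive control. MIC taken as the lowest concentration giving complete inhibition of visible growth.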

The subject of another assay is Bacillus subtilis. In words: Antibacterial activity against Bacillus subtilis ATCC 6633 after 18 hrs. The class given is functional, organism-based. In a few lines: as §1
The subject of another assay is Saccharomyces. Nature of the assay: Antifungal activity against Saccharomyces sake ATCC 26421 after 48 hrs. The assay is classed as functional, organism-based. In a few lines:
(§2)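 Fungi grown in Sabouraud dextrose broth with compounds for 48 h at 37 °C. Blank cultures received a limited amount of DMSO. Amphotericin B, dissolved in DMSO, served as the positive control.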

Another assay has as its system Nannizzia gypsea. Nature of the assay: Antifungal activity against Microsporum gypseum ATCC 14683 after 48 hrs. The class given is functional, organism-based. A digest of the protocol:
as §2

Another assay concerns Trichophyton rubrum. Nature of the assay: Antifungal activity against Trichophyton rubrum ATCC 10218 after 48 hrs. The class given is functional, organism-based. A digest of the protocol:
as §2

For another assay, the system named is Candida albicans. Nature of the assay: Antifungal activity against Candida albicans ATCC 1600 after 48 hrs. The assay is classed as functional, organism-based. A digest of the protocol:
as §2

The subject of the next assay is Staphylococcus aureus. In words: Antibacterial activity against Staphylococcus aureus ATCC 25923 after 18 hrs. The class given is functional, organism-based. A digest of the protocol:
as §1

The subject of assay [1] is Staphylococcus epidermidis. In words: Antibacterial activity against Staphylococcus epidermidis ATCC 12228 after 18 hrs. The assay is classed as functional, organism-based. A digest of the protocol:
as §1

The next assay concerns Kocuria rhizophila. In words: Antibacterial activity against Micrococcus luteus ATCC 9341 after 18 hrs. The assay is classed as functional. To be noted: for Activity: DC2201. A digest of the protocol: as §1
Another assay relates to Escherichia coli. Nature of the assay: Antibacterial activity against Escherichia coli ATCC 25922 after 18 hrs. The class given is functional, organism-based. A digest of the protocol:
as §1

The subject of the next assay is Shigella flexneri. In words: Antibacterial activity against Shigella flexneri ATCC 12022 after 18 hrs. The class given is functional, organism-based. A digest of the protocol: as §1

One may read the MIC as the lowest concentration found to suppress growth. A low value points to greater potency.

≈ marks a conversion by molar mass, not a printed value. Calls of active or inactive are those of the source. The rule behind the calls is not given here.

With `COC(=O)C[C@H]1C(C)(C)[C@H](O)[C@@H]2C=C3[C@H]([C@H](OC(C)=O)C[C@]4(C)[C@H]3CC(=O)O[C@H]4c3ccoc3)[C@@]1(C)C2=O`, the outcome in the assay on Pseudomonas aeruginosa, in the assay with Bacillus subtilis, with Saccharomyces, in the assay with Nannizzia gypsea, with Trichophyton rubrum and with Candida albicans was inactive. Moreover, the outcome (in the assay with Staphylococcus aureus; in assay [1]; in the assay on Kocuria rhizophila; in the assay on Escherichia coli; in the assay on Shigella flexneri) was inactive.

As for `CC(=O)O[C@H]1C[C@@H](O)C(C)(C)[C@@H]2C[C@@H](OC(C)=O)[C@]3(C)[C@H](CC[C@@]4(C)[C@H](c5ccoc5)OC(=O)[C@H]5O[C@@]534)[C@@]12C`, the result with Pseudomonas aeruginosa, with Bacillus subtilis, with Saccharomyces, with Nannizzia gypsea, in the assay on Trichophyton rubrum and in the assay on Candida albicans was inactive. Moreover, the result (with Staphylococcus aureus; in assay [1]; with Kocuria rhizophila; in the assay with Escherichia coli; with Shigella flexneri) was inactive.

As to `CC(=O)O[C@H]1C[C@@H](O)C(C)(C)[C@@H]2C[C@@H](O)[C@]3(C)[C@H](CC[C@@]4(C)[C@H](c5ccoc5)OC(=O)[C@H]5O[C@@]534)[C@@]12C`, the result in the assay with Pseudomonas aeruginosa, with Bacillus subtilis, in the assay on Saccharomyces, in the assay with Nannizzia gypsea, with Trichophyton rubrum and in the assay on Candida albicans was inactive. For the same molecule, the outcome (in the assay with Staphylococcus aureus; in [1]; in the assay with Kocuria rhizophila; with Escherichia coli; in the assay with Shigella flexneri) was inactive.

Turning to `COC(=O)C[C@H]1C(C)(C)[C@H](OC(=O)c2ccccc2)[C@]2(O)CC3=C4CC(=O)O[C@@H](c5ccoc5)[C@]4(C)CC[C@@H]3[C@@]1(C)C2=O`, the outcome in the assay on Pseudomonas aeruginosa, in the assay with Bacillus subtilis, with Saccharomyces, with Nannizzia gypsea, with Trichophyton rubrum and with Candida albicans was inactive. In addition, the outcome (in the assay on Staphylococcus aureus; in [1]; in the assay on Kocuria rhizophila; with Escherichia coli; in the assay with Shigella flexneri) was inactive.

As for `COC(=O)C[C@H]1C(C)(C)[C@H](OC(=O)C(C)C)[C@]2(O)C=C3C4=CC(=O)O[C@@H](c5ccoc5)[C@]4(C)CC[C@@H]3[C@@]1(C)C2=O`, the outcome in the assay with Pseudomonas aeruginosa, with Bacillus subtilis, in the assay with Saccharomyces, in the assay on Nannizzia gypsea, in the assay with Trichophyton rubrum and in the assay with Candida albicans was inactive. Besides, the outcome (in the assay on Staphylococcus aureus; in assay [1]; with Kocuria rhizophila; with Escherichia coli; with Shigella flexneri) was inactive.

In the case of `CC(=O)O[C@H]1C[C@@H](OC(C)=O)C(C)(C)[C@@H]2C[C@@H](OC(C)=O)[C@]3(C)[C@H](CC[C@@]4(C)[C@H](c5ccoc5)OC(=O)[C@H]5O[C@@]534)[C@@]12C`, the outcome with Pseudomonas aeruginosa, with Bacillus subtilis, with Saccharomyces, in the assay with Nannizzia gypsea, with Trichophyton rubrum and in the assay with Candida albicans was inactive. Further, the result (in the assay on Staphylococcus aureus; in [1]; in the assay on Kocuria rhizophila; in the assay with Escherichia coli; with Shigella flexneri) was inactive.

Take `COC(=O)C[C@H]1C(C)(C)[C@H](OC(C)=O)[C@@H]2C=C3[C@H]([C@H](OC(C)=O)C[C@]4(C)[C@H]3CC(=O)O[C@H]4c3ccoc3)[C@@]1(C)C2=O`: the result with Pseudomonas aeruginosa, in the assay with Bacillus subtilis, in the assay on Saccharomyces, in the assay on Nannizzia gypsea, in the assay on Trichophyton rubrum and with Candida albicans was inactive. In addition, the result (with Staphylococcus aureus; in [1]; in the assay with Kocuria rhizophila; in the assay with Escherichia coli; with Shigella flexneri) was inactive.

Molecule `CC1COc2c(N3CCN(C)CC3)c(F)cc3c(=O)c(C(=O)O)cn1c23` (centres undefined) [OFLOXACIN] returned an MIC against Kocuria rhizophila (DC2201, 18 h) of 1.56 µg/mL (≈ 4.32 µM).

With `COC(=O)C[C@H]1C(C)(C)[C@H](OC(C)=O)[C@]2(O)CC3=C4[C@@H](O)C(=O)O[C@@H](c5ccoc5)[C@]4(C)CC[C@@H]3[C@@]1(C)C2=O`, the outcome in the assay on Pseudomonas aeruginosa, with Bacillus subtilis, in the assay on Saccharomyces, with Nannizzia gypsea, with Trichophyton rubrum and in the assay with Candida albicans was inactive. In addition, the outcome (with Staphylococcus aureus; in assay [1]; with Kocuria rhizophila; with Escherichia coli; with Shigella flexneri) was inactive.

Regarding `C=C1C2=CC(=O)O[C@@H](c3ccoc3)[C@]2(C)CC[C@@H]1[C@@]1(C)[C@@H](O)CC(=O)C(C)(C)[C@@H]1CC(=O)OC`, the outcome in the assay on Pseudomonas aeruginosa, in the assay with Bacillus subtilis, in the assay with Saccharomyces, with Nannizzia gypsea, with Trichophyton rubrum and with Candida albicans was inactive. Besides, the outcome (in the assay on Staphylococcus aureus; in [1]; in the assay with Kocuria rhizophila; in the assay with Escherichia coli; in the assay on Shigella flexneri) was inactive.

For `C/C=C(\C)C(=O)O[C@H]1C(C)(C)[C@H](CC(=O)OC)[C@]2(C)C(=O)[C@@]1(O)CC1=C3[C@@H](O)C(=O)O[C@@H](c4ccoc4)[C@]3(C)CC[C@@H]12`, the result in the assay with Pseudomonas aeruginosa, with Bacillus subtilis, in the assay with Saccharomyces, in the assay with Nannizzia gypsea, in the assay on Trichophyton rubrum and with Candida albicans was inactive. For the same molecule, the result (in the assay on Staphylococcus aureus; in assay [1]; in the assay on Kocuria rhizophila; in the assay on Escherichia coli; in the assay with Shigella flexneri) was inactive.

`COC(=O)C[C@H]1C(C)(C)C(=O)[C@@H]2C[C@]3(O)C4=CC(=O)O[C@@H](c5ccoc5)[C@]4(C)CC[C@@H]3[C@@]1(C)C2=O`: the outcome in the assay with Pseudomonas aeruginosa, with Bacillus subtilis, with Saccharomyces, in the assay on Nannizzia gypsea, with Trichophyton rubrum and in the assay on Candida albicans was inactive. In addition, the outcome (in the assay with Staphylococcus aureus; in [1]; in the assay with Kocuria rhizophila; with Escherichia coli; in the assay with Shigella flexneri) was inactive.

For `COC(=O)C[C@H]1C(C)(C)[C@@H](OC(C)=O)[C@@H]2CC3=C4CC(=O)O[C@@H](c5ccoc5)[C@]4(C)CC[C@@H]3[C@@]1(C)C2=O`, the outcome in the assay with Pseudomonas aeruginosa, with Bacillus subtilis, with Saccharomyces, with Nannizzia gypsea, in the assay with Trichophyton rubrum and with Candida albicans was inactive. Also, the result (with Staphylococcus aureus; in assay [1]; in the assay with Kocuria rhizophila; in the assay with Escherichia coli; in the assay with Shigella flexneri) was inactive.

Take `C=C1[C@@H]2CC[C@@]3(C)[C@H](c4ccoc4)OC(=O)C[C@]13O[C@H]1CC(=O)C(C)(C)[C@H](C(O)C(=O)OC)[C@]12C` (some centres undefined): the outcome with Pseudomonas aeruginosa, with Bacillus subtilis, with Saccharomyces, in the assay with Nannizzia gypsea, with Trichophyton rubrum and with Candida albicans was inactive. Also, the outcome (with Staphylococcus aureus; in assay [1]; with Kocuria rhizophila; in the assay on Escherichia coli; with Shigella flexneri) was inactive.
